Data: ChEMBL document CHEMBL5705888, “Substrate specificity and inhibitors of LRRK2, a protein kinase mutated in Parkinson's disease” (Biochem J, 2009)

Tests used:
[1] = target: T1, Dual specificity protein kinase TTK (Homo sapiens) (UniProt P33981); assay: Inhibition of TTK (unknown origin) at 10 uM incubated for 30 mins in presence of [gamma-33P]ATP by multidrop micro reagent based assay relative to control
T1 sequence (whole entry): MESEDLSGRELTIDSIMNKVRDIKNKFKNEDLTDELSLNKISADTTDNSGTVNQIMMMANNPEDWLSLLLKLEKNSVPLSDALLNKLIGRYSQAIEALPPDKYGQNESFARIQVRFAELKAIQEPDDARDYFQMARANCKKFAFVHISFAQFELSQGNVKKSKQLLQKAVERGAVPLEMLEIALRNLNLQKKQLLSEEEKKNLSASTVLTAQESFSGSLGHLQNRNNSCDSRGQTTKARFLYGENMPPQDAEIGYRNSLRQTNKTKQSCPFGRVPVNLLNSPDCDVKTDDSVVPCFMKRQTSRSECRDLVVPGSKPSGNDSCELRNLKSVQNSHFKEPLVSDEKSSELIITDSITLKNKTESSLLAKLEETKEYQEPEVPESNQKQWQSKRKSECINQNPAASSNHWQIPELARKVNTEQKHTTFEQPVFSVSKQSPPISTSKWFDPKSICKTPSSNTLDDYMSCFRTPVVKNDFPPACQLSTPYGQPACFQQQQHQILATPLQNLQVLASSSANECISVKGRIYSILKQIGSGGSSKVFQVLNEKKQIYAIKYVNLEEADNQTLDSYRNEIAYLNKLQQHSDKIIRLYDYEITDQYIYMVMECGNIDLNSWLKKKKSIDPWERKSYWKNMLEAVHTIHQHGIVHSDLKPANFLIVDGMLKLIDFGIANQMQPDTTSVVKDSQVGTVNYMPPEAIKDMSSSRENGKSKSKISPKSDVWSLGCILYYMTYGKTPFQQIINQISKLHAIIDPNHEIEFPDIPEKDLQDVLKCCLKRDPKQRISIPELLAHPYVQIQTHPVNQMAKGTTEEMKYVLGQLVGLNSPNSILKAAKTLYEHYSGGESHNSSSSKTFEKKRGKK
Procedure, shortened: (§1)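 Single-concentration screen across a panel of 85 protein kinases. Activity is expressed as a percentage of control incubations run without inhibitor.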

[2] = target: Proto-oncogene tyrosine-protein kinase Src (Homo sapiens) (UniProt P12931); assay: Inhibition of Src (unknown origin) at 10 uM incubated for 30 mins in presence of [gamma-33P]ATP by multidrop micro reagent based assay relative to control; values are per cent of control
[3] = target: T2, Serine/threonine-protein kinase STK11 (Homo sapiens) (UniProt Q15831); assay: Inhibition of LKB1 (unknown origin) at 10 uM incubated for 30 mins in presence of [gamma-33P]ATP by multidrop micro reagent based assay relative to control; values are per cent of control
T2 sequence (whole entry): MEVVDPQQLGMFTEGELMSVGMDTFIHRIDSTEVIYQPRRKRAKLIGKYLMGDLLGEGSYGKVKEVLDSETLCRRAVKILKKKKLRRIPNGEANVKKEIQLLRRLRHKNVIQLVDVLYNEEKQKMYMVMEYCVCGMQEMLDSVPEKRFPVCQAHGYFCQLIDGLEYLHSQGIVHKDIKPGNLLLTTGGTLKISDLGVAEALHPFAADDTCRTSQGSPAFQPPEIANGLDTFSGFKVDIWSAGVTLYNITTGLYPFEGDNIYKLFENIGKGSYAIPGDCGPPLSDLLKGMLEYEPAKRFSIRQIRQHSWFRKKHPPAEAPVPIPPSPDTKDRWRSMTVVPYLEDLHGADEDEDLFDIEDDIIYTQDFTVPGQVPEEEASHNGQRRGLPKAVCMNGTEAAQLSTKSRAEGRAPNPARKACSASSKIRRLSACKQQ

[4] = target: Tyrosine-protein kinase Yes (Homo sapiens) (UniProt P07947); assay: Inhibition of YES1 (unknown origin) at 10 uM incubated for 30 mins in presence of [gamma-33P]ATP by multidrop micro reagent based assay relative to control; values are per cent of control
[5] = target: Myosin light chain kinase, smooth muscle (Homo sapiens) (UniProt Q15746); assay: Inhibition of SmMLCK (unknown origin) at 10 uM incubated for 30 mins in presence of [gamma-33P]ATP by multidrop micro reagent based assay relative to control; values are per cent of control
[6] = target: T1, Dual specificity protein kinase TTK (Homo sapiens); assay: Inhibition of TTK (unknown origin) at 1 uM incubated for 30 mins in presence of [gamma-33P]ATP by multidrop micro reagent based assay relative to control; values are per cent of control
[7] = target: Mitogen-activated protein kinase 1 (Homo sapiens) (UniProt P28482); assay: Inhibition of ERK2 (unknown origin) at 1 uM incubated for 30 mins in presence of [gamma-33P]ATP by multidrop micro reagent based assay relative to control; values are per cent of control
[8] = target: T3, NUAK family SNF1-like kinase 1 (Homo sapiens) (UniProt O60285); assay: Inhibition of NUAK1 (unknown origin) at 1 uM incubated for 30 mins in presence of [gamma-33P]ATP by multidrop micro reagent based assay relative to control; procedure, shortened: as §1
T3 sequence (whole entry): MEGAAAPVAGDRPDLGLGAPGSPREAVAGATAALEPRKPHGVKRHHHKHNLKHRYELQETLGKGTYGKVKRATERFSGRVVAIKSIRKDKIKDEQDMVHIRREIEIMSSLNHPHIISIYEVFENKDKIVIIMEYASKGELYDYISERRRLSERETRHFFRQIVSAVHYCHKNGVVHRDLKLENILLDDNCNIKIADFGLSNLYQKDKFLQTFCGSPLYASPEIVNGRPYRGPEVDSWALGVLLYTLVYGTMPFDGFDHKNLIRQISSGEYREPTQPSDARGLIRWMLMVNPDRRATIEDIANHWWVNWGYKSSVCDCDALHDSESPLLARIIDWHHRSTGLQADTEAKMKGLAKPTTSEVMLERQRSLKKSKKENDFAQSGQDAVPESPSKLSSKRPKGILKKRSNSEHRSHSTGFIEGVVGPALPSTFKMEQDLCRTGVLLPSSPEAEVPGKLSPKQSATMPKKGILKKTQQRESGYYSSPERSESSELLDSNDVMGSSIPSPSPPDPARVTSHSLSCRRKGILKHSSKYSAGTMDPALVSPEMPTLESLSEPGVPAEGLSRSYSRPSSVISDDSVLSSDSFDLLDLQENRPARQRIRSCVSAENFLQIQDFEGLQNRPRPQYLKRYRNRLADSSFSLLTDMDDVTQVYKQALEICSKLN

[9] = target: Receptor tyrosine-protein kinase erbB-4 (Homo sapiens) (UniProt Q15303); assay: Inhibition of HER4 (unknown origin) at 1 uM incubated for 30 mins in presence of [gamma-33P]ATP by multidrop micro reagent based assay relative to control; values are per cent of control
Chain of Receptor tyrosine-protein kinase erbB-4 (Homo sapiens) (Q15303 whole entry): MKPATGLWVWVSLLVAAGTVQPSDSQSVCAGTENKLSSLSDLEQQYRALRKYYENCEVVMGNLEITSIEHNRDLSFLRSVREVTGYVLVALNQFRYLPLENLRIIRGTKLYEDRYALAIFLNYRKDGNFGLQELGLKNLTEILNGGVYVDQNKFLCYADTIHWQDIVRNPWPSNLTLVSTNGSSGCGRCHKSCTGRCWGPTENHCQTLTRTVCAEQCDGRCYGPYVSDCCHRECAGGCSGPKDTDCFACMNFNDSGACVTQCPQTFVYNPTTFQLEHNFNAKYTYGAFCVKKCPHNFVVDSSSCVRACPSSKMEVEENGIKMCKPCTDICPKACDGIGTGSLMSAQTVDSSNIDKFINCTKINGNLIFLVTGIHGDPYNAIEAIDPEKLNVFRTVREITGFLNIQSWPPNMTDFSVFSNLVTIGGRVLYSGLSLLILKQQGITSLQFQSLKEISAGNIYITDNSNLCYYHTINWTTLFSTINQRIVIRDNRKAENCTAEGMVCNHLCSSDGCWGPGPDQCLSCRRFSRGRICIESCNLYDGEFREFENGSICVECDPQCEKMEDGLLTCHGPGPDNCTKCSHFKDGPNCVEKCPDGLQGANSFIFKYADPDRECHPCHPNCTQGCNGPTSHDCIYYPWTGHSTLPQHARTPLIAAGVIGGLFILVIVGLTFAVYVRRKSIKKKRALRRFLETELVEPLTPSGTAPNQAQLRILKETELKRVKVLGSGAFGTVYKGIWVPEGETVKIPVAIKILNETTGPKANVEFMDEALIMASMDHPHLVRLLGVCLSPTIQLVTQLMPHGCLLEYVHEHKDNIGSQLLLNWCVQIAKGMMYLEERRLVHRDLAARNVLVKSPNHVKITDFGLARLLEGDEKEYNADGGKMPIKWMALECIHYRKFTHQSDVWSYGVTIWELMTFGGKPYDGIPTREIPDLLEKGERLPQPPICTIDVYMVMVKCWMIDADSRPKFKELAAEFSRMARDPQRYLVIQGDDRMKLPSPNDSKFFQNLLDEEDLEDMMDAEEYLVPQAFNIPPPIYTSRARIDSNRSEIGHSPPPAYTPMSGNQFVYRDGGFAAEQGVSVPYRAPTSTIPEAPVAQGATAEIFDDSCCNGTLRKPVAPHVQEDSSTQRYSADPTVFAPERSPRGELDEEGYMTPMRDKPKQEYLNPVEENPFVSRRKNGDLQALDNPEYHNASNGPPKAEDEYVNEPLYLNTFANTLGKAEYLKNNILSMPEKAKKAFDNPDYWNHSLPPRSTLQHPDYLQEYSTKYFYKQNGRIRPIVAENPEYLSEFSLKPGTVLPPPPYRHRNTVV

Chain of Proto-oncogene tyrosine-protein kinase Src (Homo sapiens) (P12931 2-536 limits assumed): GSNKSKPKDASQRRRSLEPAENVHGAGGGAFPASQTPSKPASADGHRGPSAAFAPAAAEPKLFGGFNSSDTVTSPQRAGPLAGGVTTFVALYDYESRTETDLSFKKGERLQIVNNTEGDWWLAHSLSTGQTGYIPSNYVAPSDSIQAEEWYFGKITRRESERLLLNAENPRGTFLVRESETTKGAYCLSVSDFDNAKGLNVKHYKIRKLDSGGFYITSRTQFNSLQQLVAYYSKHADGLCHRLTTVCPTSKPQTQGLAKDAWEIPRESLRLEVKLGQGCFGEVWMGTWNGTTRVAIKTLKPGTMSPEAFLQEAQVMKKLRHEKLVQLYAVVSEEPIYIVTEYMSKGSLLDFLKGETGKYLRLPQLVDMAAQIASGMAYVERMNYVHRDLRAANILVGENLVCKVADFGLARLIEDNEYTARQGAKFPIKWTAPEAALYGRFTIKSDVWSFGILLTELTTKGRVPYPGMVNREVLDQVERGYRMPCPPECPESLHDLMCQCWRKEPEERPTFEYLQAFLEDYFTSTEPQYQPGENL
Chain of Tyrosine-protein kinase Yes (Homo sapiens) (P07947 2-543 limits assumed): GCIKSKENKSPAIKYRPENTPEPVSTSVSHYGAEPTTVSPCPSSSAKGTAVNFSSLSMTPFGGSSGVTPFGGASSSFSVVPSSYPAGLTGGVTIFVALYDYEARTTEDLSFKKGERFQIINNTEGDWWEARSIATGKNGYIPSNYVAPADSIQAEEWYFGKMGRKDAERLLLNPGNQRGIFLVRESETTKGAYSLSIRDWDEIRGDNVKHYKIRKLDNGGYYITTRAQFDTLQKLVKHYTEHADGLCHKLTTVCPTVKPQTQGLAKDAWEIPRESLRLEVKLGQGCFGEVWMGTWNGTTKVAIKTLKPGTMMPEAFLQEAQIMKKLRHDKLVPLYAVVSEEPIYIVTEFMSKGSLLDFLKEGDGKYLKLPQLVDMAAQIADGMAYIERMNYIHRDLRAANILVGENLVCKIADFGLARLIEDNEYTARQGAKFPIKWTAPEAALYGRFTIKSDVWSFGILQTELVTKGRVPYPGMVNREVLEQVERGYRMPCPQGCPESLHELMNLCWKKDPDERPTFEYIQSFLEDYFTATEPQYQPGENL
Chain of Mitogen-activated protein kinase 1 (Homo sapiens) (P28482 whole entry): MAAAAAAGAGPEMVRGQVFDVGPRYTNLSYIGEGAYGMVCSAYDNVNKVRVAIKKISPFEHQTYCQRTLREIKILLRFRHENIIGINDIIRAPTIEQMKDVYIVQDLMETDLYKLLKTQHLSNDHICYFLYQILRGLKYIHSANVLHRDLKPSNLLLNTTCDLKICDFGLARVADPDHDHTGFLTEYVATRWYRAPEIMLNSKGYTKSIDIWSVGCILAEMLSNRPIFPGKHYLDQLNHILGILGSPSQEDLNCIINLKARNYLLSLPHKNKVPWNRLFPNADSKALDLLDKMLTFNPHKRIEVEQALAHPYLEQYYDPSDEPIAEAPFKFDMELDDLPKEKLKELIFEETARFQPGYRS
Chain of Myosin light chain kinase, smooth muscle (Homo sapiens) (Q15746 whole entry): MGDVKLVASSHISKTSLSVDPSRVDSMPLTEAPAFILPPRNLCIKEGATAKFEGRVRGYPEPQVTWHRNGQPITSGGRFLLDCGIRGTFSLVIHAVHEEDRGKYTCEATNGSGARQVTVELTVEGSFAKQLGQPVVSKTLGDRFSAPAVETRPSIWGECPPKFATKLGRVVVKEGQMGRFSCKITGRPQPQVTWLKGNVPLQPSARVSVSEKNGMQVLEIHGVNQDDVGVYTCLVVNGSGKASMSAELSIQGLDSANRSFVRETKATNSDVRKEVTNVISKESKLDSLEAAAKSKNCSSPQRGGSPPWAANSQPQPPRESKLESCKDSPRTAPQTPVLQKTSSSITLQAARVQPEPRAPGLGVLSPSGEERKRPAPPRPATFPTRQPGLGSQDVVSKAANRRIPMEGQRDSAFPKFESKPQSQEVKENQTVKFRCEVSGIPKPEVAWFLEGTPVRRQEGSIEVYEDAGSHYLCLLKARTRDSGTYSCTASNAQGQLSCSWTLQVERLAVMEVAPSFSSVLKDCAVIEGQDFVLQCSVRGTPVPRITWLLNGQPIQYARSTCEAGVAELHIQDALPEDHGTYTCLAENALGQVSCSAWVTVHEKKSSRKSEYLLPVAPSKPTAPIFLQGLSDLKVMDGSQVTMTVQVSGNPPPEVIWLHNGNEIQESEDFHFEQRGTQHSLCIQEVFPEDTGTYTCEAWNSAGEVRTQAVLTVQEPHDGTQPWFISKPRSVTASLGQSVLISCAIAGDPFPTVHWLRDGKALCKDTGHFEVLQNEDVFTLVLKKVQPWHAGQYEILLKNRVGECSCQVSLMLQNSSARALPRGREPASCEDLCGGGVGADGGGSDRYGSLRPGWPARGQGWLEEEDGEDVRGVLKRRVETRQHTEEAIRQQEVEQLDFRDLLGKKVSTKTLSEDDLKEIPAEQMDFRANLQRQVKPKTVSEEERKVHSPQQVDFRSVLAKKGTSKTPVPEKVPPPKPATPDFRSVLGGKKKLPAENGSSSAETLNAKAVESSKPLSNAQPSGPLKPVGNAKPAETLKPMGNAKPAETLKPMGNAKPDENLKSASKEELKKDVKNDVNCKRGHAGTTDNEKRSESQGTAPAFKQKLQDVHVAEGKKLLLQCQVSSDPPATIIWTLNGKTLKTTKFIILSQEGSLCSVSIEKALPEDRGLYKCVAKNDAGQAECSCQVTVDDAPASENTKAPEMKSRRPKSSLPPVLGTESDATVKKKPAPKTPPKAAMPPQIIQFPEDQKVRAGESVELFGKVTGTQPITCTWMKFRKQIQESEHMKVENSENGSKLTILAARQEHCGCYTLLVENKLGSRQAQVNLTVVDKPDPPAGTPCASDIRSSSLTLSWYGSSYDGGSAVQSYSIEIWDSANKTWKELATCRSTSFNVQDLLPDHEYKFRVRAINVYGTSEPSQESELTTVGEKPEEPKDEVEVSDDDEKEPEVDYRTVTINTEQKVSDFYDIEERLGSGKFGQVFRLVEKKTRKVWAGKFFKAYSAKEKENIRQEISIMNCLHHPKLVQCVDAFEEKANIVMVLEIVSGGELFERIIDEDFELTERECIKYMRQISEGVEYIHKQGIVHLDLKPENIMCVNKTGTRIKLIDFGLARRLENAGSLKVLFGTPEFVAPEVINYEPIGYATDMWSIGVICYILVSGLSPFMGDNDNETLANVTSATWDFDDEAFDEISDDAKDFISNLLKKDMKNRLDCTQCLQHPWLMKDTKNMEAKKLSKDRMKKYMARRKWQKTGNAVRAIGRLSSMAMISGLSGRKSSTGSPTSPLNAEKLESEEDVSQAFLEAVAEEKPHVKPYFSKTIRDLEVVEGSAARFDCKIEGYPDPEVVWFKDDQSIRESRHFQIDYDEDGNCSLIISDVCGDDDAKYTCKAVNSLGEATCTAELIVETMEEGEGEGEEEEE

Structure (SMILES) | inhibition [1] [%] | residual activity [2] [%] | residual activity [3] [%] | residual activity [4] [%] | residual activity [5] [%] | residual activity [6] [%] | residual activity [7] [%] | inhibition [8] [%] | residual activity [9] [%]
C[C@@H](N)[C@H]1CC[C@H](C(=O)Nc2ccncc2)CC1 | 73 | 90 | 52 | 96 | 70 |  |  |  | 
CCn1c(-c2nonc2N)nc2cnc(Oc3cccc(NC(=O)c4ccc(OCCN5CCOCC5)cc4)c3)cc21 [GSK-269962A] |  |  |  |  |  | 69 | 105 |  | 
O=S(=O)(c1cccc2cnccc12)N1CCCNCC1 [FASUDIL] | 73 | 120 | 33 | 136 | 66 |  |  |  | 
Cc1cncc2cccc(S(=O)(=O)N3CCCNC[C@@H]3C)c12 |  |  |  |  |  |  |  | 51 | 107
CC1=C(C(=O)Nc2cc3cn[nH]c3cc2F)C(c2ccc(C(F)(F)F)cc2)CC(=O)N1 (stereo not drawn) |  |  |  |  |  | 83 | 94 | 51 | 50
